According to the array DNA melting data of Ke et al. (doi:10.1101/2024.01.08.574731):

Tests used:
[1] = folding enthalpy; higher = less favourable; fluorescence melt of hairpins on a sequencing array, two-state fit; details: sodium 0.088 M
Summary of the method: (§1)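 Folding enthalpy and melting temperature come from bootstrapped two-state fits to Cy3 fluorescence of library hairpins carrying annealed Cy3 and quencher oligos on a sequenced MiSeq flow cell. Imaging was done in 50 mM Na-HEPES pH 8.0, 25 mM NaCl, stepping by 2.5 °C up to 60 °C, and signals were normalised to pre-quench Cy3 and to control constructs. Results of four replicates were combined by inverse variance, and fitted temperatures were raised by 9.35 °C to match UV melts.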

[2] = melting temperature; fluorescence melt of hairpins on a sequencing array, two-state fit, raised by 9.35 °C to match UV melts; details: sodium 0.088 M
Summary of the method: as §1

Row | Sequence | folding enthalpy [1] [kcal/mol] | Tm [2] [°C]
1 | GATTCCGGAAACGGAATC (((((((....))))))) | -42.5 | 64.7
2 | GATTCCGGAAACGGAGTC ((.((((....)))).)) | -23.8 | 47.6
3 | GATTCGCGAAAGCGATC (((.(((....)))))) | -11.6 | 44.5
4 | GATTCGCGAAAGCGCATC (((.(((....))).))) | -21.5 | 42.7
5 | GATTCGGGAAACCAAATC ((((.((....)).)))) | -22.3 | 30.1
6 | GATTCGGGAAACCGAGTC ((.((((....)))).)) | -28 | 46.7
7 | GATTCGGGAAACTGGATC (((.(.(....).).))) | -24.2 | 30.8
8 | GATTCTGGAAACAGGATC (((.(((....))).))) | -37.1 | 42.7
9 | GATTCTGGAAACGGAATC (((((.(....).))))) | -37.2 | 44.4
10 | GATTGACCGAAAGGTATC (((..(((....)))))) | -11.6 | 28.5
11 | GATTGAGGAAACTCGATC (((.(((....))).))) | -33.1 | 43.2
12 | GATTGAGGAAACTTGATC (((..((....))..))) | -7.66 | 22.4
13 | GATTGCCCGAAAGGGATC (((..(((....)))))) | -7.39 | 25.8
14 | GATTGCGCGAAAGCGATC (((..(((....)))))) | -9.1 | 32
15 | GATTGCGGAAACGCGATC (((.(((....))).))) | -30.7 | 57.5
16 | GATTGCGGAAACGTAGTC ((.(.((....)).).)) | -11.4 | 29.8
17 | GATTGCGGAAACGTGATC (((..((....))..))) | -30.6 | 40.7
18 | GATTGGCGAAAGCCCATC (((.(((....))).))) | -17 | 38.4
19 | GATTGGGCGAAAGCCATC (((..(((....)))))) | -8.31 | 26.8
20 | GATTGTGGAAACGCAATC (((((.(....).))))) | -35.5 | 47.2
21 | GATTTACGAAAGTAGATC (((.(((....))).))) | -29.5 | 41.9
22 | GATTTCCCGAAAGGGATC (((..(((....)))))) | -10.4 | 26.2
23 | GATTTCCGAAAGGAGATC (((.(((....))).))) | -34.3 | 46.8

Row | Sequence | folding enthalpy [1] [kcal/mol] | Tm [2] [°C]
24 | GATTTCGGAAACGAAGTC ((.((((....)))).)) | -23.8 | 39.3
25 | GATTTCGGAAACGAGATC (((.(((....))).))) | -30 | 41.6
26 | GATTTGGAAACAAATC ((((((....)))))) | -40.2 | 48.5
27 | GATTTGGGAAACCAGATC (((.(((....))).))) | -35.9 | 37.7
28 | GATTTGGGAAACTAAATC (((((.(....).))))) | -26.6 | 36.6
29 | GATTTTGGAAACAAAGTC ((.((((....)))).)) | -27.5 | 35.3
30 | GCAAACGAAAGTTAATGC ((((((....)))..))) | -14.7 | 30.6
31 | GCAAACGAAAGTTCTTGC ((((((....)))..))) | -10 | 31.7
32 | GCAAACGAAAGTTGTGC ((((((....))).))) | -22.6 | 43.4
33 | GCAAACGAAAGTTTTGC ((((((....))).))) | -28.5 | 49.4
34 | GCAAACGCGAAAGCGTGC (((..(((....)))))) | -13.7 | 55.7
35 | GCAAAGCGAAAGCAGTGC (((..((....))..))) | -14 | 44.7
36 | GCAAAGCGAAAGCGATGC (((..((....))..))) | -24.4 | 61.7
37 | GCAAAGGGAAACCCTTGC ((((.((....)).)))) | -29.5 | 46
38 | GCAAATGGAAACATTCGC ((.((((....)))).)) | -28.5 | 38.4
39 | GCAAATGGAAACGTTTGC (((((.(....).))))) | -38.1 | 49.6
40 | GCAACAACGAAAGTTTGC (((..(((....)))))) | -25 | 36.1
41 | GCAACAGGAAACCGTTGC (((((.(....).))))) | -43.8 | 50.4
42 | GCAACAGGAAACTGTTGC (((((((....))))))) | -40.3 | 68.5
43 | GCAACCACGAAAGTGTGC (((..(((....)))))) | -17.4 | 41.7
44 | GCAACCGAAAGGTATTGC ((((((....)))..))) | -18.3 | 39.9
45 | GCAACCGAAAGGTCGTGC ((((((....)))..))) | -17.6 | 38.1
46 | GCAACCGAAAGGTGGTGC ((((((....)))..))) | -20.8 | 48.6

Row | Sequence | folding enthalpy [1] [kcal/mol] | Tm [2] [°C]
47 | GCAACCGAAAGGTTCTGC ((((((....)))..))) | -14.9 | 41.8
48 | GCAACCGGAAACGGTCAC (..((((....))))..) | -8.88 | 24.9
49 | GCAACGACGAAAGTCTGC (((..(((....)))))) | -16.6 | 40.5
50 | GCAACGCCGAAAGGCTGC (((..(((....)))))) | -15.4 | 47.8
51 | GCAACGCGAAAGCCATGC (((..((....))..))) | -7.42 | 29.1
52 | GCAACGCGAAAGCCTCGC ((.(.((....)).).)) | -7.26 | 30.9
53 | GCAACGCGAAAGCGCGGC ((..(((....)))..)) | -14.8 | 48.1
54 | GCAACGGGAAACCATCGC ((.(.((....)).).)) | -12.5 | 27
55 | GCAACGGGAAACCATTGC ((((.((....)).)))) | -26.8 | 41.5
56 | GCAACTCCGAAAGGATGC (((..(((....)))))) | -19.8 | 38.1
57 | GCAACTCGAAAGAGATGC (((.(((....))).))) | -40.1 | 53.8
58 | GCAACTGAAAAGTTGC ((((((....)))))) | -36.6 | 62.5
59 | GCAACTGGAAACAATTGC ((((.((....)).)))) | -32.8 | 34.5
60 | GCAAGAGCGAAAGCTTGC (((..(((....)))))) | -22.8 | 51.9
61 | GCAAGAGGAAACCCTTGC (((((.(....).))))) | -25.9 | 45.3
62 | GCAAGAGGAAACTCTTAC (.(((((....))))).) | -14.6 | 28
63 | GCAAGCCGAAAGGCCTGC (((.(((....))).))) | -23.3 | 54
64 | GCAAGCCGAAAGGCGTGC (((.(((....))).))) | -18.9 | 68.7
65 | GCAAGCCGAAAGGCTGC (((.(((....)))))) | -18.8 | 68.5
66 | GCAAGCGAAAGCTAATGC ((((((....)))..))) | -15.5 | 39.4
67 | GCAAGCGAAAGCTACTGC ((((((....)))..))) | -13.2 | 37.3
68 | GCAAGCGAAAGCTATGC ((((((....))).))) | -23 | 51.2
69 | GCAAGCGAAAGCTCCTGC ((((((....)))..))) | -10.1 | 30.9

Row | Sequence | folding enthalpy [1] [kcal/mol] | Tm [2] [°C]
70 | GCAAGCGAAAGCTCGTGC ((((((....)))..))) | -15.1 | 37.4
71 | GCAAGCGAAAGCTGTGC ((((((....))).))) | -15.8 | 55.9
72 | GCAAGCGCGAAAGCGTGC (((..(((....)))))) | -12.5 | 47.5
73 | GCAAGGCGAAAGCATCGC ((.(.((....)).).)) | -14.4 | 37.3
74 | GCAAGGCGAAAGCCATGC (((.(((....))).))) | -32.8 | 57.9
75 | GCAAGGCGAAAGCCCAGC ((..(((....)))..)) | -13.1 | 45.9
76 | GCAAGGCGAAAGCCCCGC ((..(((....)))..)) | -10.7 | 37
77 | GCAAGGCGAAAGCCCGGC ((..(((....)))..)) | -17.4 | 45.9
78 | GCAAGGCGAAAGCCGAGC ((..(((....)))..)) | -29.1 | 65
79 | GCAAGGCGAAAGCCGTGC (((.(((....))).))) | -22.8 | 68
80 | GCAAGGCGAAAGCTTCGC ((.(.((....)).).)) | -12.2 | 40.9
81 | GCAAGGGAAACCTTGC ((((((....)))))) | -37.9 | 60.1
82 | GCAAGGGGAAACCCCTAC (.(.(((....))).).) | -12 | 28.7
83 | GCAAGTCGAAAGACCTGC (((.(((....))).))) | -29.6 | 47.9
84 | GCAATCGAAAGATAATGC ((((((....)))..))) | -16.3 | 27.8
85 | GCAATCGAAAGATAGTGC ((((((....)))..))) | -22.9 | 32
86 | GCAATCGAAAGATCGTGC ((((((....)))..))) | -16.1 | 28
87 | GCAATCGGAAACGATTAC (.(((((....))))).) | -16.1 | 38
88 | GCAATGCGAAAGCAGGGC ((..(((....)))..)) | -25.4 | 60.9
89 | GCAATGCGAAAGCAGTGC (((.(((....))).))) | -33.6 | 65.6
90 | GCAATGCGAAAGCCGTGC (((..((....))..))) | -20.4 | 35.4
91 | GCAATGCGAAAGCCTTGC ((((.((....)).)))) | -27.6 | 53.9
